Activity calls are given as the source filed them. No cut-off for these calls is given here.
Key:
Cavia porcellus [1] = species: Cavia porcellus; experiment: Maximum increase in coronary flow in isolated guinea pig heart at a dose of 10 ug.; format: functional
Method in brief: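 Langendorff-perfused isolated guinea pig heart with oxygenated (95% O2/5% CO2) Krebs-Henseleit fluid at 34 ± 1 °C and 60 cm H2O perfusion pressure. Compound dissolved in propylene glycol at 100 µg/mL and infused at 0.1 mL/min. Coronary flow recorded by electromagnetic flow meter before and after infusion, expressed as percent gain. Mean ± SE of five experiments.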

Cavia porcellus [2] = species: Cavia porcellus; experiment: Effect on maximum increase in coronary flow in isolated guinea pig heart at a dose of 10 (ug/heart); Inactive; format: functional
Canis familiaris [3] = experiment: Compound was tested for max increase in blood flow through cicumflex branch of left coronary artery, 5 min after administration; format: functional, Canis lupus familiaris
Method in brief: (§1)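 Anesthetized dogs (12-22 kg; pentobarbital sodium 35 mg/kg ip, supportive respiration) underwent left thoracotomy at the fourth intercostal space. Flow in the left coronary artery branch was recorded with an electromagnetic flow meter and expressed as percent increase. Compound in 0.5% CMC (10 mg/mL) was given intraduodenally at 10 mg/kg. Values are mean ± SE, six experiments.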

Canis familiaris [4] = experiment: Compound was tested for max increase in blood flow through cicumflex branch of left coronary artery, 60 min after administration; format: functional, Canis lupus familiaris; method in brief: as §1
Canis familiaris [5] = experiment: Change in the mean blood pressure and hypotensive action was measured in dogs at 10 mg/kg dose, 5 min after id administration; format: functional, Canis lupus familiaris; settings: route intraduodenal
Method in brief: (§2)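 Dogs of 12-22 kg were anesthetized with pentobarbital sodium (35 mg/kg ip), given supportive respiration, and opened by left thoracotomy at the fourth intercostal space. Compound was suspended in 0.5% CMC (10 mg/mL) and given intraduodenally via cannula at 10 mg/kg. Blood pressure was taken by carotid cannula and pressure transducer, and heart rate from the ECG. Values are mean ± SE, six experiments.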

Cavia porcellus [6] = species: Cavia porcellus; experiment: pA2 was measured as Calcium antagonistic activity
Canis familiaris [7] = experiment: Change in the heart rate and hypotensive action was measured in dogs at 10 mg/kg dose, 5 min after id administration; format: functional, Canis lupus familiaris; settings: route intraduodenal; method in brief: as §2
Canis familiaris [8] = experiment: Compound was tested for max increase in blood flow through cicumflex branch of left coronary artery, 30 min after administration; format: functional, Canis lupus familiaris; method in brief: as §1
Canis familiaris [9] = experiment: Change in the mean blood pressure and hypotensive action was measured in dogs at 10 mg/kg dose, 60 min after id administration; format: functional, Canis lupus familiaris; settings: route intraduodenal; method in brief: as §2
Canis familiaris [10] = experiment: Change in the heart rate and hypotensive action was measured in dogs at 10 mg/kg dose, 120 min after id administration; format: functional, Canis lupus familiaris; settings: route intraduodenal; method in brief: as §2
Canis familiaris [11] = experiment: Change in the mean blood pressure and hypotensive action was measured in dogs at 10 mg/kg dose, 30 min after id administration; format: functional, Canis lupus familiaris; settings: route intraduodenal; method in brief: as §2
Canis familiaris [12] = experiment: Change in the mean blood pressure and hypotensive action was measured in dogs at 10 mg/kg dose, 120 min after id administration; format: functional, Canis lupus familiaris; settings: route intraduodenal; method in brief: as §2
Canis familiaris [13] = experiment: Compound was tested for max increase in blood flow through cicumflex branch of left coronary artery, 120 min after administration; format: functional, Canis lupus familiaris; method in brief: as §1
Canis familiaris [14] = experiment: Change in the heart rate and hypotensive action was measured in dogs at 10 mg/kg dose, 60 min after id administration; format: functional, Canis lupus familiaris; settings: route intraduodenal; method in brief: as §2
Canis familiaris [15] = experiment: Change in the heart rate and hypotensive action was measured in dogs at 10 mg/kg dose, 30 min after id administration; format: functional, Canis lupus familiaris; settings: route intraduodenal; method in brief: as §2
Canis familiaris [16] = experiment: Compound was tested for max increase in blood flow through circumflex branch of left coronary artery, 5 min after administration; format: functional, Canis lupus familiaris; method in brief: as §1

CCOP(=O)(Cc1ccc(-c2nc3cc(O)ccc3s2)cc1)OCC
Increase (Cavia porcellus [1]): 49%

CCOC(=O)Cc1ccc(-c2nc3ccccc3s2)cc1
Increase (Cavia porcellus [2]): inactive

COP(=O)(Cc1ccc(-c2nc3ccccc3s2)cc1)OC
Increase (Cavia porcellus [1]): 34.8%

CCOP(=O)(Cc1ccc(-c2nc3ccc(OC(C)=O)cc3s2)cc1)OCC
Increase (Cavia porcellus [1]): 56.7%

COc1ccc(Cc2nccc3cc(OC)c(OC)cc23)cc1OC.Cl [PAPAVERINE HYDROCHLORIDE]
Increase (Cavia porcellus [1]): 55.8%

CCCCOP(=O)(Cc1ccc(-c2nc3ccccc3s2)cc1)OCCCC
Increase (Cavia porcellus [1]): 37.3%

O=P(O)(O)Cc1ccc(-c2nc3ccccc3s2)cc1
Increase (Cavia porcellus [2]): inactive

CCOP(=O)(Cc1ccc(-c2nc3ccc(C)cc3s2)cc1)OCC
Increase (Cavia porcellus [1]): 31.3%

COc1ccc([C@@H]2Sc3ccccc3N(CCN(C)C)C(=O)[C@@H]2OC(C)=O)cc1.Cl [DILTIAZEM HYDROCHLORIDE]
Increase (Canis familiaris [3]): 6.5% | Increase (Canis familiaris [4]): 89.4% | Change (Canis familiaris [5]): -2.7 mmHg | Kb (Cavia porcellus [6]): 417 nM | Change (Canis familiaris [7]): 3.2 beats min-1 | Increase (Canis familiaris [8]): 85.5% | Change (Canis familiaris [9]): -13.8 mmHg | Change (Canis familiaris [10]): -27.2 beats min-1 | Increase (Cavia porcellus [1]): 63.9% | Change (Canis familiaris [11]): -10.7 mmHg | Change (Canis familiaris [12]): -14.5 mmHg | Increase (Canis familiaris [13]): 74.6% | Change (Canis familiaris [14]): -29.2 beats min-1 | Change (Canis familiaris [15]): -19.7 beats min-1

CCOP(=O)(Cc1ccc(-c2nc3ccc(O)cc3s2)cc1)OCC
Increase (Cavia porcellus [1]): 63.3%

CCOP(=O)(Cc1ccc(-c2nc3ccccc3s2)cc1)OCC [FOSTEDIL]
Increase (Canis familiaris [4]): 87.5% | Change (Canis familiaris [5]): -13.4 mmHg | Kb (Cavia porcellus [6]): 120 nM | Change (Canis familiaris [7]): -6.9 beats min-1 | Increase (Canis familiaris [8]): 65.2% | Increase (Canis familiaris [16]): 28.2% | Change (Canis familiaris [9]): -12 mmHg | Change (Canis familiaris [10]): -18.7 beats min-1 | Increase (Cavia porcellus [1]): 79.9% | Change (Canis familiaris [11]): -9.7 mmHg | Change (Canis familiaris [12]): -13.3 mmHg | Increase (Canis familiaris [13]): 91.8% | Change (Canis familiaris [14]): -20.8 beats min-1 | Change (Canis familiaris [15]): -18.3 beats min-1

CCOP(=O)(Cc1ccc(-c2nc3ccc(OC)cc3s2)cc1)OCC
Increase (Cavia porcellus [1]): 20.1%

CCCOP(=O)(Cc1ccc(-c2nc3ccccc3s2)cc1)OCCC
Increase (Cavia porcellus [1]): 62.4%

CCOP(=O)(Cc1ccc(-c2nc3cc(OC(C)=O)ccc3s2)cc1)OCC
Increase (Cavia porcellus [1]): 23.2%

CCOP(=O)(Cc1ccc(-c2nc3ccc(Cl)cc3s2)cc1)OCC
Increase (Cavia porcellus [1]): 54.6%

Cc1ccc(-c2nc3ccccc3s2)cc1
Increase (Cavia porcellus [2]): inactive

CCOP(=O)(Cc1ccc(-c2nc3ccc(NC(C)=O)cc3s2)cc1)OCC
Increase (Cavia porcellus [1]): 48.7%

CCOP(=O)(Cc1ccc(-c2nc3ccc(N)cc3s2)cc1)OCC.Cl
Increase (Cavia porcellus [1]): 50%

CC(C)OP(=O)(Cc1ccc(-c2nc3ccccc3s2)cc1)OC(C)C
Increase (Cavia porcellus [1]): 75.6%

CCOP(=O)(Cc1ccc(-c2nc3cccc(OC(C)=O)c3s2)cc1)OCC
Increase (Cavia porcellus [1]): 71.7%

CCOP(=O)(Cc1ccc(-c2nc3cccc(O)c3s2)cc1)OCC
Increase (Cavia porcellus [1]): 20.6%

CCOP(=O)(Cc1ccc(-c2nc3ccc([N+](=O)[O-])cc3s2)cc1)OCC
Increase (Cavia porcellus [2]): inactive
